Assay results reported in ChEMBL document CHEMBL5252513, “Identification of a Benzoisoxazoloazepine Inhibitor (CPI-0610) of the Bromodomain and Extra-Terminal (BET) Family as a Candidate for Human Clinical Trials” (J Med Chem, 2016).
pIC50: −log10 of the molar value. Calls of active or inactive are those of the source. The calls are words filed in the database; no cut-off is given here.

Key:
[1] = target: Histone acetyltransferase KAT2B (Homo sapiens, UniProt Q92831); assay: Binding affinity to PCAF bromodomain (unknown origin) incubated for 60 mins by TR-FRET assay
Histone acetyltransferase KAT2B, sequence (Q92831 whole entry): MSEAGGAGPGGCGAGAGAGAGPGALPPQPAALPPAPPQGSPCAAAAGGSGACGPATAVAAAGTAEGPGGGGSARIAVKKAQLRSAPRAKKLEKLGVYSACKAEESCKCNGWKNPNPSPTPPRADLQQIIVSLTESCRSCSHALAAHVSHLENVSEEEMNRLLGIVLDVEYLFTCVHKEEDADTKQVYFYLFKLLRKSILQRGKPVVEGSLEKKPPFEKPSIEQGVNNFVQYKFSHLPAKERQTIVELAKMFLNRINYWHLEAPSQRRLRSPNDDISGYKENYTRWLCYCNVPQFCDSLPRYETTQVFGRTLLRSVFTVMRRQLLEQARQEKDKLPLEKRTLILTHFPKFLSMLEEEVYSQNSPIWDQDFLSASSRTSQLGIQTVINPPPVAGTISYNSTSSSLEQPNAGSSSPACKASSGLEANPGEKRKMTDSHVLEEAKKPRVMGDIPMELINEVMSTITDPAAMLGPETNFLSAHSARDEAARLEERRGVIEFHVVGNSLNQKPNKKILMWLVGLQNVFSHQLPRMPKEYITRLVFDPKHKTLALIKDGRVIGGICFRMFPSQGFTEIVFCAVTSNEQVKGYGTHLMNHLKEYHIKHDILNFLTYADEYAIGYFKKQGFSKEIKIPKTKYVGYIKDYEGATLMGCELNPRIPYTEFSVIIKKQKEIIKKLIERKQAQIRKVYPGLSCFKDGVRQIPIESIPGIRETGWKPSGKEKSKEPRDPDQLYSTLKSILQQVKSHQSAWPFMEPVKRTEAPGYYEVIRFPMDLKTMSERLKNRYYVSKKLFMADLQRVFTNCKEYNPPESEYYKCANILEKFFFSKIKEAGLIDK

[2] = target: T1, Bromodomain-containing protein 9 (Homo sapiens, UniProt Q9H8M2); assay: Binding affinity to BRD9 bromodomain (unknown origin) incubated for 60 mins by TR-FRET assay
T1 sequence (Q9H8M2 whole entry): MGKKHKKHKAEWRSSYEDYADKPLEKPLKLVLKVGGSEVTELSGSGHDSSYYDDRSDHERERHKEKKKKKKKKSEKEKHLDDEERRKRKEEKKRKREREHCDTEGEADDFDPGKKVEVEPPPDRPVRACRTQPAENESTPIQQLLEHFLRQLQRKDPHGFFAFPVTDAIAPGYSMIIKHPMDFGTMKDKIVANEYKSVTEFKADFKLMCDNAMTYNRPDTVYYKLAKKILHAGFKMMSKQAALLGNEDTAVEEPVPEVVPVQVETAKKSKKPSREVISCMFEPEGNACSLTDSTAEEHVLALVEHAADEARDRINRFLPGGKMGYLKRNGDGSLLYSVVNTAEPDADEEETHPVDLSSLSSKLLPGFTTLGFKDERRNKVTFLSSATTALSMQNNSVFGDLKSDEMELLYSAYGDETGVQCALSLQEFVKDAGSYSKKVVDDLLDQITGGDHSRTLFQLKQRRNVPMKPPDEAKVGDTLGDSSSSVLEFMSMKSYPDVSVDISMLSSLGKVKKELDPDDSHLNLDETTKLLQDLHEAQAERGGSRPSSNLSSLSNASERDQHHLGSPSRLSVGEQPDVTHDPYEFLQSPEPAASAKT

[3] = Unbound AUC in mouse at 30 mg/kg,po; format: ADME, organism-based; conditions: in vivo
[4] = Cmax in mouse at 30 mg/kg,po; format: ADME, organism-based; set-up: dose 30 mg/kg, route po; conditions: in vivo
[5] = Tmax in rat at 5 mg/kg,po; format: ADME, organism-based; conditions: in vivo
[6] = Cmax in rat at 5 mg/kg,po; format: ADME, organism-based; set-up: dose 5 mg/kg, route po; conditions: in vivo
[7] = AUC (0 to infinity) in rat at 5 mg/kg,po; format: ADME, organism-based; set-up: dose 5 mg/kg, route po; conditions: in vivo
[8] = Half life in rat plasma at 1 mg/kg,iv; format: ADME, organism-based
[9] = Protein binding in human plasma; format: ADME, cell-free; conditions: read-out: PPB (converted)
[10] = Protein binding in dog plasma; format: ADME, cell-free, Canis lupus familiaris; conditions: read-out: PPB (converted)
[11] = Protein binding in rat plasma; format: ADME, cell-free; conditions: read-out: PPB (converted)
[12] = Intrinsic clearance in human liver microsomes; format: ADME, Microsome; conditions: read-out: CLH
[13] = Intrinsic clearance in rat liver microsomes; format: ADME, Microsome
[14] = Tmax in dog at 2.5 mg/kg,po; format: ADME, organism-based, Canis lupus familiaris; conditions: in vivo
[15] = Oral bioavailability in dog at 2.5 mg/kg; format: ADME, organism-based, Canis lupus familiaris; conditions: in vivo
[16] = Half life in dog plasma at 0.5 mg/kg,iv; format: ADME, organism-based, Canis lupus familiaris
[17] = Apparent oral clearance in human patient with progression lymphoma at 300 mg,po QD consecutively for 14 days; format: ADME; conditions: in vivo, 336 h, time 14 day
Procedure, shortened: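 Phase I trial in patients with hematologic malignancies, oral dosing once daily with escalating cohorts; values are from the 300 mg dose on day 14. AUC0-24 was taken as exposure over 24 h. Apparent clearance was calculated as Dose/AUC0-24.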

[18] = Tmax in human patient with progression lymphoma at 300 mg,po QD consecutively for 14 days; format: ADME; conditions: in vivo, time 14 day
[19] = Unbound clearance in dog at 0.5 mg/kg,iv; format: ADME, organism-based, Canis lupus familiaris; conditions: in vivo
[20] = Cmax in mouse at 10 mg/kg,sc; format: ADME, organism-based; set-up: dose 10 mg/kg, route sc; conditions: in vivo
[21] = Unbound AUC in mouse at 10 mg/kg,sc; format: ADME, organism-based; conditions: in vivo
CREB-binding protein = CREB-binding protein (Homo sapiens, UniProt Q92793); assay: Displacement of biotinylated JQ1 from CBP bromodomain (unknown origin) incubated for 20 mins by AlphaLISA assay
CREB-binding protein, sequence (Q92793 whole entry): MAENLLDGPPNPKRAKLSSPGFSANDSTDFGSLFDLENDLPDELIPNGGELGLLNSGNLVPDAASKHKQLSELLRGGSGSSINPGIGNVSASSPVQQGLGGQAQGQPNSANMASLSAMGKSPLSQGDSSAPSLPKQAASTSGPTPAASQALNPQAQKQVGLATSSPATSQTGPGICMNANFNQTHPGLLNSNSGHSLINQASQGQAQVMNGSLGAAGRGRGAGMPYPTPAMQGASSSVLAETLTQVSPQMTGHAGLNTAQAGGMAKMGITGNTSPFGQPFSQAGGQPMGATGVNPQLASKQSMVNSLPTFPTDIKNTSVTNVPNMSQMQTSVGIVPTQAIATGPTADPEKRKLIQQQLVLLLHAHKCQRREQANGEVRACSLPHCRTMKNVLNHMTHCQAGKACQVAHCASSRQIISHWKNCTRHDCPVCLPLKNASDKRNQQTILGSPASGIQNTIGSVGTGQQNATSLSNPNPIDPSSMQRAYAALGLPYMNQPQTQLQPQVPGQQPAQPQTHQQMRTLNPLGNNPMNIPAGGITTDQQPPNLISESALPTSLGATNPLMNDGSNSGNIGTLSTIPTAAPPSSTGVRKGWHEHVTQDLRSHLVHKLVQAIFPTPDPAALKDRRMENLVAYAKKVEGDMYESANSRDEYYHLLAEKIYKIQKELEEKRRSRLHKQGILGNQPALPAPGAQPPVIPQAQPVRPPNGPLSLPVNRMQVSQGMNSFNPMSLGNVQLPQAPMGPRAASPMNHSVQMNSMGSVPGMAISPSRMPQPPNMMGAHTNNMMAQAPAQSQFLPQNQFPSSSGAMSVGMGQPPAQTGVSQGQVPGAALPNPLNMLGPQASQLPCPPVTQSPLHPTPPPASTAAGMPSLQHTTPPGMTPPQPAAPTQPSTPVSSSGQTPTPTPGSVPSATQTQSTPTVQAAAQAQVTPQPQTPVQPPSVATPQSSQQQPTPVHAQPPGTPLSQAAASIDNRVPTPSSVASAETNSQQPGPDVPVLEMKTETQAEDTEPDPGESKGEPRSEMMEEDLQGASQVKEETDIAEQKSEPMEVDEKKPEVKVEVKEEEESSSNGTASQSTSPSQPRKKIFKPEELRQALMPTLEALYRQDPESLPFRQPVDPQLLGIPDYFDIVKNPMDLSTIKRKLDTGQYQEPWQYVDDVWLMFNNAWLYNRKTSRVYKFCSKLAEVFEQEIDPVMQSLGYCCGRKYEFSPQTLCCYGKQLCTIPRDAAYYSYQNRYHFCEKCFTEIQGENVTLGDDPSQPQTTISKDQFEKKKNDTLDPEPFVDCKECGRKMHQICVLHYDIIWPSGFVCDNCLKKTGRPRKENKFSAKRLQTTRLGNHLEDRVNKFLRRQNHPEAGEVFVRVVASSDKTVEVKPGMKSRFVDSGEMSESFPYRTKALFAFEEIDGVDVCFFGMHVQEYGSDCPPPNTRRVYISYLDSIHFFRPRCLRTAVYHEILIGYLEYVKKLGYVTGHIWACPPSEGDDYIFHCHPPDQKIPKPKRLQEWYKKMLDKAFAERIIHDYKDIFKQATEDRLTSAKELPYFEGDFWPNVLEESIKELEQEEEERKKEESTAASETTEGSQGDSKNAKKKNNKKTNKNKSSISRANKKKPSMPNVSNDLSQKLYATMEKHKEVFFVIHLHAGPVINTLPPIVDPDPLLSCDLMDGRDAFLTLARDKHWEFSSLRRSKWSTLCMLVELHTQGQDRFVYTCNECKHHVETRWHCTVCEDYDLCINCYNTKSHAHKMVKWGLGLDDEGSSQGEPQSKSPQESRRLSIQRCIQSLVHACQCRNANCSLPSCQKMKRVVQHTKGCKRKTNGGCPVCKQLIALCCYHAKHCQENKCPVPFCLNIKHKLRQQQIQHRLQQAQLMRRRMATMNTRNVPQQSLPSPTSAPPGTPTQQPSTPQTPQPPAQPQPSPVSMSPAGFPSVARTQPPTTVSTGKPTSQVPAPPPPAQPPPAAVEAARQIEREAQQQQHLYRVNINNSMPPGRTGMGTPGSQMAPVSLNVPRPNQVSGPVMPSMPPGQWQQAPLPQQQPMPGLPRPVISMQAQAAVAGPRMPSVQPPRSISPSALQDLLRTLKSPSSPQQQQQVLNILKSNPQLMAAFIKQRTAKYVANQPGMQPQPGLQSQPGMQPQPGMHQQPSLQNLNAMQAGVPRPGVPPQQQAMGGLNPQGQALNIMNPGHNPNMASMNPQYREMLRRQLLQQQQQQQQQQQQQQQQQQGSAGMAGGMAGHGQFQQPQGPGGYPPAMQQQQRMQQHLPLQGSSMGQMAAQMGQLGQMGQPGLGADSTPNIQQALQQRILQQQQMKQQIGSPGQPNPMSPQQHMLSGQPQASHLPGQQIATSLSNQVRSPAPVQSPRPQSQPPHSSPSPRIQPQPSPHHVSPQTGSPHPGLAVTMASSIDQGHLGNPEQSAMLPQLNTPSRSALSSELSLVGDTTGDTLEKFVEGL

[22] = target: Bromodomain-containing protein 8 (Homo sapiens, UniProt Q9H0E9); assay: Binding affinity to BRD8 bromodomain (unknown origin) incubated for 60 mins by TR-FRET assay
Bromodomain-containing protein 8, sequence (Q9H0E9 whole entry): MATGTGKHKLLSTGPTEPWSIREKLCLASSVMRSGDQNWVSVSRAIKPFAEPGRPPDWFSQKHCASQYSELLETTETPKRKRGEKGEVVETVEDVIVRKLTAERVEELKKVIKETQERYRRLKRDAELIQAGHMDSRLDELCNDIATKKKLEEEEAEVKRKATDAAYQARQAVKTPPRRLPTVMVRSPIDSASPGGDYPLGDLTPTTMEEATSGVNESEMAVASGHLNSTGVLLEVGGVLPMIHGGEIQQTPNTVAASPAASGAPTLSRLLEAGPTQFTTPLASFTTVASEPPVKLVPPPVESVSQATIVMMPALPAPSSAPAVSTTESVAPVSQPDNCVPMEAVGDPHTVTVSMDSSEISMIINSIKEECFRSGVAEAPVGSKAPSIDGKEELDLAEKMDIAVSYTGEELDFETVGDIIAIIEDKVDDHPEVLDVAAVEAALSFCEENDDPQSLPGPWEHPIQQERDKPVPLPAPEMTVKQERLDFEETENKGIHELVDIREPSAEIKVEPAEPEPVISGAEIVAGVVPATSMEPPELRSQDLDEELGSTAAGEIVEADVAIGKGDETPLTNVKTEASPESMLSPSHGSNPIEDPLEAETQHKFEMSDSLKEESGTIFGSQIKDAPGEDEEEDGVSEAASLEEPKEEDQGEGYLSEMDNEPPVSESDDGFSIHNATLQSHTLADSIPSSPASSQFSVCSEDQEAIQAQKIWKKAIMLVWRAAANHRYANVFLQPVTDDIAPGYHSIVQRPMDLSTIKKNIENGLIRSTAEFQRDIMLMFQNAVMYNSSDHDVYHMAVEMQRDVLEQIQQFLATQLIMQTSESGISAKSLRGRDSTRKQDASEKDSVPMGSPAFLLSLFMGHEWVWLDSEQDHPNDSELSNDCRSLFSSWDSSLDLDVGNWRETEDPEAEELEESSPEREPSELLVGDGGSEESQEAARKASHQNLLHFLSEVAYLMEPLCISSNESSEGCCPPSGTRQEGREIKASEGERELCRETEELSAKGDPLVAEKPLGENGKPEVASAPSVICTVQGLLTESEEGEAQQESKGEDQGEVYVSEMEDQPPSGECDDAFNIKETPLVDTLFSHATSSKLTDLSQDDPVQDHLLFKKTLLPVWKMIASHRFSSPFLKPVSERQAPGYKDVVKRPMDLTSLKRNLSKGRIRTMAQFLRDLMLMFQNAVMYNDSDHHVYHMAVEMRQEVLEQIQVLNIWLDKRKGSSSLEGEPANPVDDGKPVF

MV4-11 [23] = assay: In vivo inhibition of BRD4 in human MV4-11 cells xenografted in BALB/c mouse assessed as reduction in cellular MYC mRNA expression level in tumor at 15 mg/kg,sc BID and measured for 8 to 12 hrs by PCR anlaysis; format: functional, organism-based; conditions: time 8-12 hrs
Procedure, shortened: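 Pharmacodynamic study in MV-4-11 AML mouse xenograft. Dosing was 15 mg/kg subcutaneous twice daily. At 4, 8 and 12 h after the second dose, MYC mRNA was measured against vehicle, and compound levels were measured in plasma and tumor. Free plasma concentration was estimated alongside total levels.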

[24] = Toxicity against BALB/c mouse plasma xenografted with human MV4-11 cells assessed as body weight loss at 30 mg/kg,po QD for 28 days; format: organism-based; conditions: in vivo, 672 h, time 28 day
Procedure, shortened: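 Body weight change (%) followed in MV-4-11 AML mouse xenograft during 28 days of oral single-agent dosing (30 mg/kg once or twice daily, 60 mg/kg once daily), vehicle PO BID as control.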

MV4-11 [25] = assay: Antitumor activity against human MV4-11 cells xenografted in BALB/c mouse assessed as complete tumor growth inhibition at 10 mg/kg,sc BID in presence of doxorubicin at 2 mg/kg,iv BIW for 28 days; format: functional, organism-based; conditions: time 28.0 day
MV4-11 [26] = assay: Antitumor activity against human MV4-11 cells xenografted in BALB/c mouse assessed as slower tumor regrowth after drug therapy removal at 10 mg/kg,sc BID in presence of doxorubicin at 2 mg/kg,iv BIW for 28 days; format: functional, organism-based; conditions: time 28.0 day
[27] = Toxicity in rat assessed as GI mucosal atrophy at 2 to 20 mg/kg,po QD consecutive for 14 days followed by 2 weeks recovery period; format: organism-based; conditions: in vivo, 336 h, dose 2-20 mg/kg, time 14 day
Procedure, shortened: (§1)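 Oral suspension given once daily for 14 consecutive days (rat 2, 6, 20 mg/kg; dog 2, 4, 6 mg/kg) in dose range-finding and GLP repeat-dose studies, GLP arms with an added 2-week recovery period; histopathology and clinical pathology findings recorded.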

[28] = Toxicity in rat assessed as GI mucosal erosion at 2 to 20 mg/kg,po QD consecutive for 14 days followed by 2 weeks recovery period; format: organism-based; conditions: in vivo, 336 h, dose 2-20 mg/kg, time 14 day; procedure, shortened: as §1
[29] = Toxicity in rat assessed as mild to moderate hyperglycemia at 2 to 20 mg/kg,po QD consecutive for 14 days followed by 2 weeks recovery period; format: organism-based; conditions: in vivo, 336 h, dose 2-20 mg/kg, time 14 day; procedure, shortened: as §1
[30] = Toxicity in dog assessed as lymphoid depletion at 2 to 6 mg/kg,po QD consecutive for 14 days followed by 2 weeks recovery period; format: organism-based, Canis lupus familiaris; conditions: in vivo, 336 h, dose 2-6 mg/kg, time 14 day; procedure, shortened: as §1
[31] = Toxicity in dog assessed as hypocellularity of bone marrow with associated anemia and thrombocytopenia at 2 to 6 mg/kg,po QD consecutive for 14 days followed by 2 weeks recovery period; format: organism-based, Canis lupus familiaris; conditions: in vivo, 336 h, dose 2-6 mg/kg, time 14 day; procedure, shortened: as §1
[32] = Toxicity in dog assessed as GI mucosal atrophy at 2 to 6 mg/kg,po QD consecutive for 14 days followed by 2 weeks recovery period; format: organism-based, Canis lupus familiaris; conditions: in vivo, 336 h, dose 2-6 mg/kg, time 14 day; procedure, shortened: as §1
[33] = Toxicity in dog assessed as GI mucosal erosion at 2 to 6 mg/kg,po QD consecutive for 14 days followed by 2 weeks recovery period; format: organism-based, Canis lupus familiaris; conditions: in vivo, 336 h, dose 2-6 mg/kg, time 14 day; procedure, shortened: as §1

pIC50 [1]: < 4.70 | pIC50 [2]: < 4.10 | fAUC [3]: 3 µM·h | Cmax [4]: 24 µM | Tmax [5]: 1.2 h | Cmax [6]: 1.8 µM | AUC(0-inf) [7]: 9.1 µM·h | half-life [8]: 0.93 h | fraction unbound [9]: 0.05 | fraction unbound [10]: 0.04 | fraction unbound [11]: 0.07 | predicted hepatic clearance [12]: 10 mL/min/kg | predicted hepatic clearance (CLH) [13]: 21 mL/min/kg | Tmax [14]: 1.3 h | bioavailability [15]: 45% | half-life [16]: 9 h | CL/F [17]: 21 L/h | Tmax [18]: 1.8 h | CL free [19]: 46.7 mL/min/kg | Cmax [20]: 8.4 µM | fAUC [21]: 1.5 µM·h | pIC50 (CREB-binding protein): < 4.70 | pIC50 [22]: < 4.82
Structure (SMILES): Cc1noc2c1-c1ccccc1C(c1ccc(Cl)cc1)=N[C@H]2CC(N)=O [PELABRESIB]
inhibition (MV4-11 [23]): inactive | Activity [24]: Non-Toxic | Activity (MV4-11 [25]): Active | Activity (MV4-11 [26]): Active | Activity [27]: Toxic | Activity [28]: Toxic | Activity [29]: Toxic | Activity [30]: Toxic | Activity [31]: Toxic | Activity [32]: Toxic | Activity [33]: Toxic
